Laboratory results taken from ChEMBL document CHEMBL4422700, “Trichothecenes from a Soil-Derived Trichoderma brevicompactum” (J Nat Prod, 2019).
Values after ≈ are worked out from the molar mass of the structure shown. Active and inactive are the calls of the source. The calls are words filed in the database; no cut-off is given here.

Key:
KB = test: Cytotoxicity against human KB cells assessed as reduction in cell viability by resazurin microplate assay; type: functional, cell-based
Method in brief: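 KB cells tested by resazurin microplate assay. Ellipticine served as positive control.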

Vero = test: Cytotoxicity against African green monkey Vero cells assessed as reduction in cell viability by resazurin microplate assay; type: cell-based, Chlorocebus sabaeus
Method in brief: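 Vero (African green monkey kidney fibroblast) cells, run in triplicate. Ellipticine served as positive control.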

Nannizzia gypsea = test: Antifungal activity against Microsporum gypseum by colorimetric broth microdilution method; type: functional
Plasmodium falciparum = test: Antimalarial activity against multidrug-resistant Plasmodium falciparum K1 infected in erythrocytes assessed as reduction in [3H]-hypoxanthine incorporation incubated for 24 hrs before [3H]-hypoxanthine addition and measured after 24 hrs by microplate scintillation counting based microculture radioisotope technique; type: functional, organism-based
Method in brief: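 Ring-stage K1 culture in RPMI-1640 at 1.5% erythrocyte suspension and 1% parasitaemia, exposed to test solution at 37 °C under CO2 for 24 h. 3H-hypoxanthine (0.5 μCi per well) was then added and incubation continued 24 h. Incorporation was read by scintillation counting; % growth = CPM treated/CPM untreated × 100. Dihydroartemisinin served as standard.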

Candida albicans = test: Antifungal activity against Candida albicans NCPF3153 by colorimetric broth microdilution method; type: functional
Cryptococcus neoformans = test: Antifungal activity against flucytosine-resistant, Cryptococcus neoformans ATCC 90113 by colorimetric broth microdilution method; type: functional
[1] = Plasmodium falciparum, K1, read-out: IC50

Row | Structure (SMILES) | IC50 (KB; kb) [µM] | IC50 (Vero; vero) [µM] | MIC (Nannizzia gypsea) | IC50 (Plasmodium falciparum; read-out: IC50) [µM] | MIC (Candida albicans) | MIC (Cryptococcus neoformans) | other results
1 | CC(=O)O[C@@H]1C[C@H]2O[C@@H]3C=C(C=O)CC[C@]3(C)[C@]1(C)[C@]21CO1 | 3.7 | 9.9 | inactive | 9.6 | – | – | –
2 | Cc1c2ccncc2c(C)c2c1[nH]c1ccccc12 [ELLIPTECINE] | – | – | – | – | – | – | IC50 (Vero; Chlorocebus sabaeus, Vero): 4.1 µM
3 | C[C@H]1C(O)O[C@@H]2O[C@@]3(C)CC[C@H]4[C@H](C)CCC1C24OO3 (some centres not stated) | – | – | – | – | – | – | IC50 (Plasmodium falciparum; [1]): 0.0022 µM
4 | CC(=O)O[C@@H]1C[C@H]2O[C@@H]3C=C(C)CC[C@]3(C)[C@]1(C)[C@]21CO1 | 2.4 | 0.4 | – | 0.1 | – | – | –
5 | CC1=C[C@H]2O[C@@H]3C[C@@H](O)[C@](C)([C@@]2(C)CC1)[C@]31CO1 [TRICHODERMOL] | 16.1 | 6.9 | inactive | 7.1 | – | – | –
6 | Clc1ccc(COC(Cn2ccnc2)c2ccc(Cl)cc2Cl)c(Cl)c1 (configuration not stated) [MICONAZOLE] | – | – | 1 µg/mL (≈ 2.4 µM) | – | – | – | –
7 | C[C@@H]1[C@H](O)[C@@H](C)/C=C/C=C/C=C/C=C/C=C/C=C/C=C/[C@H](O[C@@H]2O[C@H](C)[C@@H](O)[C@H](N)[C@@H]2O)C[C@@H]2O[C@](O)(C[C@@H](O)C[C@@H](O)[C@H](O)CC[C@@H](O)C[C@@H](O)CC(=O)O[C@H]1C)C[C@H](O)[C@H]2C(=O)O [AMPHOTERICIN B] | – | – | – | – | 0.5 µg/mL (≈ 0.541 µM) | 0.25 µg/mL (≈ 0.271 µM) | –
8 | CC(=O)O[C@@H]1C[C@H]2O[C@@H]3C[C@H](CO)CC[C@]3(C)[C@]1(C)[C@]21CO1 | 116 | 45.9 | inactive | – | inactive | inactive | IC50 (Plasmodium falciparum): Not Active
9 | CC(=O)O[C@@H]1C[C@H]2O[C@@H]3C=C(CO)CC[C@]3(C)[C@]1(C)[C@]21CO1 | 20.6 | 7.8 | inactive | 8.8 | – | – | –
10 | CC1=C[C@]23O[C@@H]4C[C@@H](O)[C@](C)([C@@]2(C)CC1)[C@]4(CO)O3 | – | – | inactive | – | 16 µg/mL (≈ 60.1 µM) | 16 µg/mL (≈ 60.1 µM) | IC50 (KB; Homo sapiens, KB): 44.7 µM; IC50 (Vero; Chlorocebus sabaeus, Vero): 15.3 µM; IC50 (Plasmodium falciparum; [1]): 7.4 µM
